Screening results as filed in PubChem BioAssay.
Hits are enriched below; roughly 4.6% of the tested compounds scored in any of these assays.
NCF1 inh: p47phox/p22phox peptide binding inhibitors, primary screen, biochemical, uHTS, NADPH oxidase regulatory subunit; inhibition, % at 24.7 µM; 0.53% of 220,000 active; fluorescence polarization, 2 h;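 active means inhibition above about 30%, limit read from the data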;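 further: 0% = p47phox with labelled peptide and 100% = labelled peptide alone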
Biofilm kill mix: clotrimazole potentiators killing C. albicans biofilm, primary screen, 4-compound mixtures; C. albicans biofilm persisters + clotrimazole, fluorescence viability; primary screen in compound mixtures of four per well; inhibition, % at 7.6 µM; 0.02% of 120,000 active; AID 1242, 2008;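 active means inhibition above 30.3% in the primary screen of four-compound pools, then above 30% when the compound was retested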;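 further: compounds exposed to preformed 24 h biofilms for 48 h; 0% = untreated biofilm control and 100% = clotrimazole plus chlorhexidine kill blank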
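Test system: C. albicans biofilms. Buffer or medium: RPMI/MOPS medium, pH 7.0. Timing: 48 h compound exposure at 37 °C. Technique: Alamar Blue fluorescence. Evaluation: percent inhibition of biofilm viability.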
WT yeast gro inh: growth inhibition of WT strain, primary screen, mitochondrial fusion inhibitor project, WT and mutant strains, chemical genetic. inhibition, % at 10 µM. mitochondrial fusion phenotypic screen. 2.1% of 190,000 active. AID 1362, 2008; in the data active means inhibition above about 58%; tested in S. cerevisiae
Arbovirus inh: antivirals against arbovirus infection, primary screen, cell-based, full library, 10K replicate subset; arbovirus infection cell-based antiviral screen; inhibition, % at 10 µM; 0.37% of 200,000 active; AID 1251, 2008; in the data active means inhibition above about 30%
RAM inhibit: inhibitors of the yeast RAM network, primary screen, dse1pr::URA3 reporter, 5-FOA selection; S. cerevisiae dse1pr::URA3 reporter, 5-FOA growth OD615, 2 d; analog-sensitive cbk1-as2 kinase mutant strain; inhibition, % at 50 µM; 1.8% of 190,000 active;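 active means inhibition above a set limit, 3 SD over mean compound inhibition, cut at about 8.4% in these data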;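 further: 0% = DMSO-only wells with no growth and 100% = 10 µM 1-NA-PP1 full growth; inhibition rescues growth on 5-FOA so higher OD means more RAM inhibition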
Hck-Nef inh: inhibitors of Nef-activated human Hck kinase, primary screen, biochemical, Z-Lyte FRET, 384-well, Hck-YEEI | 0.68% of 220,000 active | Tyrosine-protein kinase HCK (Homo sapiens), P08631 | Recombinant Hck-YEEI plus Nef, Z-Lyte FRET kinase assay | AID 463187, 2010 | inhibition, % at 20 µM;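 active means Hck-Nef kinase inhibition above about 50%, limit read from the data; inactive means inhibition below that limit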;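 further: 0% = DMSO with Hck plus Nef and 100% = Hck alone without Nef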
Target sequence (P08631 whole entry, looked up): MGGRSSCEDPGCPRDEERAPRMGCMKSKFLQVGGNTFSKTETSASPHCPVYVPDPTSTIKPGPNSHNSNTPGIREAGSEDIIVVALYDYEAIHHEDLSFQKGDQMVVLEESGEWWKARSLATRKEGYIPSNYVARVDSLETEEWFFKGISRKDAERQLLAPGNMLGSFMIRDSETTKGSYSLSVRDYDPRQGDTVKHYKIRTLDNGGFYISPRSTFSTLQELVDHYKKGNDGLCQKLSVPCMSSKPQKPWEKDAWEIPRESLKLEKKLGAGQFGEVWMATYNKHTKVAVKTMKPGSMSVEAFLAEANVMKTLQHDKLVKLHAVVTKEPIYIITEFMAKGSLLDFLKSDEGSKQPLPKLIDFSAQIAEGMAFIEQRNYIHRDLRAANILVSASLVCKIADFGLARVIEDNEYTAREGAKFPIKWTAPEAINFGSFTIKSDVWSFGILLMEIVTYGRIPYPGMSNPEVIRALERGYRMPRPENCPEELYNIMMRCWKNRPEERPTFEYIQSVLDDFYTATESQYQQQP
The depositor's hits bear a star; · = no result shown.

SMILES	NCF1 inh	Biofilm kill mix	WT yeast gro inh	Arbovirus inh	RAM inhibit	Hck-Nef inh
CC(C)(C)NC(=O)C(c1ccccn1)N(C(=O)C1CSC(=O)C1)c1cccc(F)c1 (stereo not given)	-14	5	7	2	0	-2
Cc1ccc(-n2nnnc2C(Cl)(Cl)c2nnnn2-c2ccc(C)cc2)cc1	-2	·	95*	-26	2	-1
Cc1ccc(/C=C/C(=O)OCC(=O)N2CC(=O)Nc3ccccc32)o1	-2	13	6	2	2	16
Cc1cccc(NC(=S)N(C)Cc2cn(C)c3ccccc23)c1	1	17	72*	7	3	2
COCCCNC(=O)c1cc2c(=O)n3cccc(C)c3nc2n(C(C)C)c1=N	1	·	8	2	2	167*
NC(=O)c1sc2nc3c(c(-c4ccco4)c2c1N)CCC3	-13	·	-11	13	5	-11
CC(NS(=O)(=O)c1ccc(Br)cc1)C(N)=O (stereo not given)	-10	·	66*	-2	1	6
COc1ccccc1CNC(=O)c1nn(-c2ccc(C)cc2)c(=O)c2c1c1ccccc1n2C	-2	·	-11	-18	9.4*	17
CC(C)(C)c1ccc(CNc2ccc([N+](=O)[O-])cn2)cc1	-144	14	80*	21	2	-1
Cc1ccc2c(c1)C(=O)CC1(CCCC1)O2	6	11	·	·	·	27
C=CCn1c(=O)c(C#N)cc2c(=O)n3ccccc3nc21	·	·	9	1	3	155*
CCN(CC)S(=O)(=O)c1ccc(C(=O)OCCN2C(=O)c3cccc4c(N5CCOCC5)ccc(c34)C2=O)cc1	-98	10	5	-7	10*	-13
CCCn1nc(NC(=O)C2CCCO2)c2cc3cc(C)ccc3nc21 (stereo not given)	-19	·	8	-13	-1	40
COc1cc(C#N)c(NC(=O)CN2CCN(CCO)CC2)cc1OC	-4	7	-11	5	2	-9
CCCN1C(=O)c2cc(C(=O)Nc3ccc(OC)cc3OC)ccc2C1Nc1ccc(OC)cc1OC (stereo not given)	·	12	4	4	6	-9
CCOC(=O)c1c(C)[nH]c(C)c1C(=O)CSc1nc2ccccc2c(=O)n1-c1ccc(F)cc1	-5	-1	21	-5	8	4
Cc1cc(C)cc(N(CC(=O)NCc2ccc3c(c2)OCO3)C(=O)CCC(=O)Nc2ccccn2)c1	-10	·	-10	-13	4	-1
Cc1ccc(NC(=S)N(CCCN2CCCC2)Cc2cccn2Cc2ccc(Cl)cc2)cc1C	5	21	76*	-30	5	25
Cc1ccc(NC(=O)COC(=O)CCNS(=O)(=O)c2ccc(C)c(C)c2)cc1	-1	-1	-12	-1	5	6
CN1CCN(c2ccc(-c3ccnn3C(=O)Nc3cccc(C(F)(F)F)c3)cc2)CC1	-6	12	68*	-14	0	-3
COc1ccc(OCc2cccc(C(=O)NN)c2)cc1	-2	9	-9	-12	1	2
Cc1nn(Cc2ccccc2)c(C)c1NC(=O)CSc1nc(-c2ccccc2)nc2c1cnn2-c1ccccc1	32*	·	23	-1	2	18
CCc1c(O)nc(SCC(=O)Nc2nc3ccccc3s2)n(C2CCCCC2)c1=O	-33	12	·	·	·	24
Fc1ccc(C(CCNCc2cccs2)c2ccco2)cc1 (stereo not given)	-11	21	·	·	·	6
OCC(Cc1ccc2c(c1)OCO2)C(CO)Cc1ccc2c(c1)OCO2 (stereo not given)	5	24	·	·	·	34
SMILES	NCF1 inh	Biofilm kill mix	WT yeast gro inh	Arbovirus inh	RAM inhibit	Hck-Nef inh
COc1ccc(NC(=O)CSc2nc3sc(C)c(C)c3c(=O)n2Cc2ccco2)cc1	-4	·	6	6	4	9
COc1ccc(OC)c(S(=O)(=O)Nc2ccc(Oc3ccccc3)cc2)c1	-5	·	63*	2	5	0
COc1ccccc1-c1c(C)nn2c(N3CCN(c4ccccc4OC)CC3)cc(C)nc12	-11	·	26	5	2	7
COc1ccc(-c2cc(C(F)(F)F)n3nc(C(=O)O)nc3n2)cc1	65*	·	-3	7	0	2
Cc1ccc(-c2csc3ncnc(Nc4ccc(N5CCOCC5)cc4)c23)cc1	-23	·	64*	-29	2	0
Cc1cccc(-n2ncc(C#N)c2N)c1	172*	·	-7	6	-1	1
Cc1cc(Cl)ccc1OCC(=O)N/N=C1\CC2C=CCC12 (stereo not given)	-2	13	6	0	-1	-2
CN(CC(=O)NCc1ccccc1)S(=O)(=O)c1cnc[nH]1	-5	·	7	1	1	0
Cc1ccc(C(C)C)c(OCc2ccc(C(=O)N/N=C/c3ccc(C(=O)O)cc3)cc2)c1	-29	22	·	·	·	34
Cc1ccc(S(=O)(=O)N(Cc2ccccc2)c2ccccc2C(=O)NCc2ccco2)cc1	-1	·	3	-5	9.0*	2
O=C1c2cccc3cccc(c23)C(=O)N1c1ccc2ncccc2c1	35*	16	0	-12	2	33
Cc1cc(N/N=C/c2ccccc2Br)nc2ccccc12	-35	5	70*	7	-1	1
O=C(Cc1n[nH]c(=O)c2ccccc12)NC(c1ccccc1)c1ccccc1	-16	3	·	·	·	15
Cc1sc2nc(SCc3nc4ccccc4[nH]3)n(Cc3ccco3)c(=O)c2c1C	-48	·	10	15	2	9
N#CCCN(C(=O)COC(=O)c1ccc(CNS(=O)(=O)c2ccc(F)c(Cl)c2)cc1)c1ccc(F)cc1	3	-11	-11	16	11*	5
CCCc1nc2c(=O)n(C)c(=O)nc-2n(C)n1	-3	4	64*	-21	-1	-11
O=C(O)CCCC(=O)Nc1nc2n(n1)C(c1ccc(F)cc1)CC(c1ccc(Cl)cc1)N2 (stereo not given)	5	·	14	39*	1	1
O=C(CSc1nnc(-c2cccnc2)s1)Nc1cccc(C(=O)O)c1	-5	27	-6	-7	10*	1
CCc1ccc(/C=C2/C(=O)N(C)C(=S)N2CC(=O)OC)s1	-24	-2	6	-1	6	-1
S=C(Nc1ccccc1Cl)N(Cc1cccnc1)Cc1ccco1	-7	17	11	13	0	-15
